Results from different studies.
Target: Tyrosine-protein kinase Yes (YES1, Homo sapiens, UniProt P07947)

| SMILES | test | setting | endpoint | value |
| --- | --- | --- | --- | --- |
| O=c1[nH]c2ccccc2n1C1CCN(Cc2ccc(-c3[nH]c4cc5ncnc5cc4nc3-c3ccccc3)cc2)CC1 | cell-free assay | 0.5 µM | remaining signal | 90.8% |
| Cn1cncc1[C@@](O)(COc1ccc(C#N)cc1-c1ccc(OC(F)(F)F)cc1)c1ccc(C#N)cc1 | cell-free assay, competition with immobilised ligand | 1 µM | remaining binding | 100% |
| COc1ncccc1-c1cnn2ccc(N3CCN(C(=O)OC(C)C)CC3)nc12 | binding, competition with immobilised ligand | 1 µM | remaining binding | 100% |
| Nc1ncc(-c2nc(N3CCOCC3)nc(N3CCOCC3)n2)c(C(F)F)n1 | binding, competition with immobilised ligand | 10 µM | remaining binding | 80% |
| C#Cc1n[nH]c2c(-c3cn([C@@H](C)c4ccccn4)c(=O)[nH]c3=O)cc(F)cc12 | enzyme activity, inhibitor | 0.1 µM | inhibition | -3.4% |
| Cc1nn(C)cc1-c1nc2c(N3CCN(Cc4ccc(Cl)cc4)CC3)c(Cl)cnc2[nH]1 | binding, competition with immobilised ligand | 1 µM | remaining binding | 96% |
| CC(C)(C)c1cc(C=C(C#N)C#N)cc(Br)c1O | enzyme activity, inhibitor | 0.5 µM | remaining activity | 83% |
| Cn1cc(-c2cc(F)cc(N3CCn4c(cc5c4CCCC5)C3=O)c2CO)cc(Nc2ccc(N3CCN(C4COC4)CC3)cn2)c1=O | enzyme activity, inhibitor | 0.1 µM | inhibition | 11% |
